In assay [1] the target is Metabotropic glutamate receptor 5 (Homo sapiens) (UniProt P41594). In words: Antagonist activity against mGlu 5a receptor in chinese hamster ovary cells using secondary messanger assay determined. As to conditions: Cricetulus griseus. It is filed as functional, cell-based. In outline: (§1)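 Cloned mGluRs measured with second-messenger assays; group I (mGlu1α, mGlu5α), mGlu2 and mGlu4α tested. Compounds tested for agonist and antagonist activity at 1 mM unless otherwise stated. Mean ± SEM of at least two independent results; some values estimated from partial concentration–response curves.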
Chain of Metabotropic glutamate receptor 5 (Homo sapiens) (P41594 21-1212 limits assumed): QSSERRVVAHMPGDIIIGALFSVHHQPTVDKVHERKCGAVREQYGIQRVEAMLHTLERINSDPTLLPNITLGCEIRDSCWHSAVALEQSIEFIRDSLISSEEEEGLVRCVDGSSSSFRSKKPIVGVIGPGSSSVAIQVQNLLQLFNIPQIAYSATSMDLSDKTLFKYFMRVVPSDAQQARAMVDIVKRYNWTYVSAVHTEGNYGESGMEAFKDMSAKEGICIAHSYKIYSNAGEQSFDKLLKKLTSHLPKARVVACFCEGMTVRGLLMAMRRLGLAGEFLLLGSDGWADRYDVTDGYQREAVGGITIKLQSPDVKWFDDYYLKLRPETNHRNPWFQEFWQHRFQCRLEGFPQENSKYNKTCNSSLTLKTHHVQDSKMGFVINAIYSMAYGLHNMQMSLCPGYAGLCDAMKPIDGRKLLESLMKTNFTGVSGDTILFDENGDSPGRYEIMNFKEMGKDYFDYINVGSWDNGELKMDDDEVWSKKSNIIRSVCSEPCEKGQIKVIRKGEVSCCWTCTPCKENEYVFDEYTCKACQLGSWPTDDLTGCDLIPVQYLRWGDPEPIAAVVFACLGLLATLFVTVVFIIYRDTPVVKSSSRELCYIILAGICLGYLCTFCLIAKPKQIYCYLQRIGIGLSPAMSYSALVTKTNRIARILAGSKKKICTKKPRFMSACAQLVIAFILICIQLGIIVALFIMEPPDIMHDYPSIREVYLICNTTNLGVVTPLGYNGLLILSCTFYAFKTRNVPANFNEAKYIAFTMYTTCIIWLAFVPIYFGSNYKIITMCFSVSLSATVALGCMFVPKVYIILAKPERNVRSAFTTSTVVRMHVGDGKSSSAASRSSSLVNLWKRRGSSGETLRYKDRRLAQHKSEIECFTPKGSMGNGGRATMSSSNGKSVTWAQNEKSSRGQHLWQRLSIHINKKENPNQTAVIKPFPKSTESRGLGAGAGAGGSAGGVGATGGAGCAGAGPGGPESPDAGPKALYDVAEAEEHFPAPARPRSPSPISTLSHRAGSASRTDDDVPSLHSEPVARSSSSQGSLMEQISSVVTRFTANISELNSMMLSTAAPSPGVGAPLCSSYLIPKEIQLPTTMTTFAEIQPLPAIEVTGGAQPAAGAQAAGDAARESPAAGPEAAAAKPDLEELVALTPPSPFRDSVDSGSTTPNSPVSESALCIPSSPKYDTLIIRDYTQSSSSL

For another assay, the species on record is Rattus norvegicus. Nature of the assay: Excitatory activity in the rat cortical slice model. It is filed as functional, organism-based. In outline: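 Rat cortical slice depolarizations evoked by excitatory amino acids; agonists applied 90 s at each concentration, with receptor selectivity checked using NBQX (AMPA) or CPP (NMDA). Poorly soluble compounds tested up to 200 μM.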

The next assay has as its target Glutamate NMDA receptor. Nature of the assay: Displacement of [3H]CPP from NMDA receptor. It is filed as protein-complex assay, Rattus norvegicus. A digest of the protocol:
(§2)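 Radioligand displacement using [3H]AMPA (AMPA), [3H]KA (kainate) or [3H]CPP (NMDA) on membrane preparations. Mean ± SEM of at least three independent results; one value estimated. Low-solubility compounds tested only at 200 μM.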
A general note: Displacement assays read how much labelled ligand stays bound in the presence of the test substance.

For assay [2], the target named is Glutamate receptor ionotropic, AMPA (Rattus norvegicus, UniProt P19490+P19491+P19492+P19493). In words: Binding affinity for AMPA receptor using [3H]AMPA. It is filed as protein-complex assay. In outline: as §2
Assay [3] deals with Glutamate receptor ionotropic, kainate. In words: Binding affinity for Ionotropic glutamate receptor kainate by [3H]-kainic acid displacement. It counts as protein-complex assay, Rattus norvegicus. In outline:
as §2

The target of assay [4] is Metabotropic glutamate receptor 2 (Homo sapiens) (UniProt Q14416). Nature of the assay: Antagonist activity against mGlu 2 receptor in chinese hamster ovary cells using secondary messanger assay determined. It counts as functional, cell-based. As to conditions: Cricetulus griseus. A digest of the protocol:
as §1

Assay [5] concerns the target Metabotropic glutamate receptor 4 (Homo sapiens) (UniProt Q14833). Nature of the assay: Antagonist activity against mGlu 4a receptor in chinese hamster ovary cells using secondary messanger assay determined. It counts as functional, cell-based. Particulars: Cricetulus griseus. A digest of the protocol:
as §1

Assay [6] addresses Metabotropic glutamate receptor 1 (Homo sapiens) (UniProt Q13255). Nature of the assay: Antagonist activity against mGlu1-alpha receptor in chinese hamster ovary cells using secondary messanger assay determined. It is filed as functional, cell-based. As to conditions: Cricetulus griseus. A digest of the protocol: as §1

In ChEMBL document CHEMBL1134383, “Synthesis and pharmacology of 3-isoxazolol amino acids as selective antagonists at group I metabotropic glutamic acid receptors” (J Med Chem, 2001) one finds Kb, EC50 and IC50 data, which are given here for 13 molecules.

Chain of Metabotropic glutamate receptor 1 (Homo sapiens) (Q13255 19-1194 limits assumed): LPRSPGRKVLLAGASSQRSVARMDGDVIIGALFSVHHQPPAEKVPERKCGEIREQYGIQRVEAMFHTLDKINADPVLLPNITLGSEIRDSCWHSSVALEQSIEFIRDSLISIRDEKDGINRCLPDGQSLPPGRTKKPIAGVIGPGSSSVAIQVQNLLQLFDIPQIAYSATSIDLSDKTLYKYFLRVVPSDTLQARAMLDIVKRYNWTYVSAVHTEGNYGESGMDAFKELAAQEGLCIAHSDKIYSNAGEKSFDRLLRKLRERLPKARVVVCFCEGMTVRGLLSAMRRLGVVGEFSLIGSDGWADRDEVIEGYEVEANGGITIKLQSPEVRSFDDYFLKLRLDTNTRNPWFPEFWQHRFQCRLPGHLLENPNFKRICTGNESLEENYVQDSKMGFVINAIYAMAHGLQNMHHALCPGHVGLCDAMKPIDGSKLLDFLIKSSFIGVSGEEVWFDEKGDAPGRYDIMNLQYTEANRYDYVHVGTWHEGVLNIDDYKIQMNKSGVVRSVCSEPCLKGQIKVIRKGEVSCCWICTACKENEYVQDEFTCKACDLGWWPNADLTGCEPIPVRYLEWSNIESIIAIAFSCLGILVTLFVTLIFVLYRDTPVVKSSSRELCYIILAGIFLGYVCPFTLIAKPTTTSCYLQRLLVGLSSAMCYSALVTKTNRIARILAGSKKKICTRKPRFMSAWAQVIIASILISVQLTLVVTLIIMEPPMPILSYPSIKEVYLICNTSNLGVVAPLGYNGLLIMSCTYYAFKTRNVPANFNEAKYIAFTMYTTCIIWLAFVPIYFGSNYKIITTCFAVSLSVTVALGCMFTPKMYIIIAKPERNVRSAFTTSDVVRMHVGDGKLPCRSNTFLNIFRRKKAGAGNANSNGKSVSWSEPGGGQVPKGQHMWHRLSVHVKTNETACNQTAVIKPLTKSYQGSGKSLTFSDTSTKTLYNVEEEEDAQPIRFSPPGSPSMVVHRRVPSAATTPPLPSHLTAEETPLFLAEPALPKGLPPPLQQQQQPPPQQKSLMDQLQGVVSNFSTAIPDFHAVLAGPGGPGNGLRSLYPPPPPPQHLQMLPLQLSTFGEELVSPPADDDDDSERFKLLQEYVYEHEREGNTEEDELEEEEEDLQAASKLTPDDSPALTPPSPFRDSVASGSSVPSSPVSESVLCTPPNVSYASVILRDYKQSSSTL
Chain of Metabotropic glutamate receptor 4 (Homo sapiens) (Q14833 whole entry): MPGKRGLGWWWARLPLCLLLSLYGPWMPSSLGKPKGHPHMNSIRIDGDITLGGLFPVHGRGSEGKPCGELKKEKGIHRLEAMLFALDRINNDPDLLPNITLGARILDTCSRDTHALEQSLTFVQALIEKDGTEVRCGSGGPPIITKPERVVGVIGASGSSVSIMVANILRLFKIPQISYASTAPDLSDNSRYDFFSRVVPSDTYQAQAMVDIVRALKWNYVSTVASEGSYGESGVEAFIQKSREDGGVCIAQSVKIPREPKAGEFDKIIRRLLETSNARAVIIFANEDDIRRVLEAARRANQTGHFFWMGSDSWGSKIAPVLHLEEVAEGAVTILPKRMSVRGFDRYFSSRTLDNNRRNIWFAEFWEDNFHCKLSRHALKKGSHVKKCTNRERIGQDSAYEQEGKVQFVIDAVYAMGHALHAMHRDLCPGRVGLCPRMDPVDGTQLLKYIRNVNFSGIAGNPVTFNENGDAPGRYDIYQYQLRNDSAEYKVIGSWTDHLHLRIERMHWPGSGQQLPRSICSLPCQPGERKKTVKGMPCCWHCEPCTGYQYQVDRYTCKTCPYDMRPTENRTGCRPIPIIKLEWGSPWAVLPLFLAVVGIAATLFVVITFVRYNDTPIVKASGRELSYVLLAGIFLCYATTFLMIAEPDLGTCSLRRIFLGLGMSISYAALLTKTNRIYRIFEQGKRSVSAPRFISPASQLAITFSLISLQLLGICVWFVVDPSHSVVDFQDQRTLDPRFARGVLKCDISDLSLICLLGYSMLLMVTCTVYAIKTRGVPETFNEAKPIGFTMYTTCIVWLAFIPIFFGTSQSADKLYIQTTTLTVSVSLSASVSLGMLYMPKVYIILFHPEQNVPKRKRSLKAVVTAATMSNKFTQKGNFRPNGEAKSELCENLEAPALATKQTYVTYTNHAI
Chain of Metabotropic glutamate receptor 2 (Homo sapiens) (Q14416 19-872 limits assumed): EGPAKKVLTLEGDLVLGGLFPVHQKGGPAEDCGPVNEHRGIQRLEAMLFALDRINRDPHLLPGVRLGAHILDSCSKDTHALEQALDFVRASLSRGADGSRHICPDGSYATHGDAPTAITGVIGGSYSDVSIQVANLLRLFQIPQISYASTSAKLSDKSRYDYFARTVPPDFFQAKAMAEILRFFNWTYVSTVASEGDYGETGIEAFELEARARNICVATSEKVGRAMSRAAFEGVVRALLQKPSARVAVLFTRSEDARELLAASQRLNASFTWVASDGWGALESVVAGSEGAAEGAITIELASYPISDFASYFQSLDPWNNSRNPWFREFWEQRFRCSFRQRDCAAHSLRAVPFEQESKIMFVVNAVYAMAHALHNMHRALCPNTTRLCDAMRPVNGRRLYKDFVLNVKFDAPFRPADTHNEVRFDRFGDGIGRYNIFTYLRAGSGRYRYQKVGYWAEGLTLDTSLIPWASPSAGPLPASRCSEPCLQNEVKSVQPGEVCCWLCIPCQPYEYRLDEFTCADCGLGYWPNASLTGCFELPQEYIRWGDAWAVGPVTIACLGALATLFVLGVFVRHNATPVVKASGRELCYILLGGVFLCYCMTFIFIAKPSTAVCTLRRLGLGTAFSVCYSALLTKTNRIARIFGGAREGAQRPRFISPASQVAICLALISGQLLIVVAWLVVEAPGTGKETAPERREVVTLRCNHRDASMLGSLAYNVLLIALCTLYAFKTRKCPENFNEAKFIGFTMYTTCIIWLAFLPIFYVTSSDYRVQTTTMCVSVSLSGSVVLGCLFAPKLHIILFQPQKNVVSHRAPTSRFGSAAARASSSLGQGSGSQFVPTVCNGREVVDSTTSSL

One may read the Kb as the equilibrium dissociation constant of an antagonist, usually derived from a functional assay. In assay [1], `CCCCc1c(O)noc1C[C@H](N)C(=O)O` showed a Kb of 97 µM.
Usually EC50 stands for the concentration at which the effect is half-maximal. A low value points to an effect from little substance. In general, IC50 refers to the point on the concentration scale where inhibition reaches its midpoint. A lower IC50 goes with greater potency. The molecule `CCCCCCc1c(O)noc1C[C@@H](N)C(=O)O` came in with an EC50 in the assay filed under Rattus norvegicus greater than 1000 µM. The 50% inhibitory concentration (IC50) (on Glutamate NMDA receptor; in assay [2]; in assay [3]) was greater than 100 µM throughout.
In the case of `NC(Cc1onc(O)c1-c1ccccc1)C(=O)O` (stereo not drawn), in the assay filed under Rattus norvegicus, the EC50 stood at 590 µM. Also, the IC50 is greater than 100 µM on Glutamate NMDA receptor, 39 µM in assay [2] and greater than 100 µM in assay [3].
Turning to `N[C@@H](Cc1cc(=O)[nH]o1)C(=O)O`, the midpoint of the response in the assay listed under Rattus norvegicus, the EC50, lay at 330 µM. Also, the IC50 on Glutamate NMDA receptor is greater than 100 µM; in assay [2] it was 0.8 µM; in assay [3], greater than 100 µM.
Turning to `CCCCCCCCc1c(O)noc1CC(N)C(=O)O` (stereo not drawn), in the assay filed under Rattus norvegicus, the half-maximal effective concentration (EC50) is greater than 500 µM. Besides, the Kb in assay [4], in assay [5] and in assay [6] was greater than 100 µM in each case.
For the molecule `N[C@@H](Cc1onc(O)c1-c1ccccc1)C(=O)O`, a half-maximal response in the assay listed under Rattus norvegicus (EC50) required 395 µM. Also, the IC50 at Glutamate NMDA receptor was greater than 100 µM; in assay [2], 23 µM; in assay [3], greater than 100 µM.
`Cc1c(O)noc1CC(N)C(=O)O` (stereo not drawn) returned a concentration giving a half-maximal response (EC50) in the assay listed under Rattus norvegicus of 18 µM. The half-maximal inhibitory concentration (IC50) in assay [2] was 0.32 µM.
Consider `N[C@H](Cc1onc(O)c1-c1ccccc1)C(=O)O`, for which, in the assay listed under Rattus norvegicus, the EC50 is greater than 1000 µM. The 50% inhibitory concentration (IC50) was 31 µM on Glutamate NMDA receptor, greater than 100 µM in assay [2] and greater than 100 µM in assay [3].
The molecule `CCCCCCc1c(O)noc1CC(N)C(=O)O` (stereo not drawn) yielded a half-maximal effective concentration (EC50) in the assay filed under Rattus norvegicus greater than 1000 µM. Besides, the IC50 (at Glutamate NMDA receptor; in assay [2]; in assay [3]) was greater than 100 µM each time.
Consider `CCCCCCCc1c(O)noc1CC(N)C(=O)O` (stereo not drawn), for which, in the assay listed under Rattus norvegicus, the 50% effective concentration (EC50) was greater than 500 µM. The IC50 (on Glutamate NMDA receptor; in assay [2]; in assay [3]) was greater than 100 µM in each case.
Take `CCCCc1c(C[C@H](N)C(=O)O)o[nH]c1=O`: the concentration for half-maximal inhibition (IC50) was greater than 100 µM on Glutamate NMDA receptor, 0.48 µM in assay [2] and greater than 100 µM in assay [3].
Consider `CCCCCCc1c(O)noc1C[C@H](N)C(=O)O`, for which the antagonist dissociation constant (Kb) came to 61 µM in assay [1] and 30 µM in assay [6]. The EC50 in the assay listed under Rattus norvegicus was greater than 1000 µM. In addition, the concentration for half-maximal inhibition (IC50) (at Glutamate NMDA receptor; in assay [2]; in assay [3]) was greater than 100 µM throughout.
For `CCCCCc1c(O)noc1CC(N)C(=O)O` (stereo not drawn), the EC50 in the assay listed under Rattus norvegicus stood at 630 µM. The IC50 on Glutamate NMDA receptor is greater than 100 µM; in assay [2], 11 µM; in assay [3], greater than 100 µM.
